Measurements taken from ChEMBL document CHEMBL1121797, “Studies on chiral interactions of 1-(2,5-dimethoxy-4-methylphenyl)-2-aminopropane and the corresponding N-hydroxy metabolites with cytochrome P-450” (J Med Chem, 1981).

Columns and labels:
[1] = Extent rates of formation of metabolic intermediate Cytochrome P-450 at compound concentration of 30 uM; assay type: ADME
In short: (§1)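 Rabbit liver microsomes at 2 mg protein/mL with 0.1 mM EDTA, 37 °C, substrate 30 μM. Complex formation started with 0.4 mM NADPH and followed by dual-wavelength absorbance, 457 vs 500 nm. Initial rate is the initial slope, ΔA×10^4 per nmol P-450 per min. Extent is the plateau absorbance. Lag is the time from NADPH addition to first 457-nm chromophore. Triplicate or single runs.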

Cytochrome P450 2C19 [2] = target: T1, Cytochrome P450 2C19 (Homo sapiens, UniProt P33261); assay: Apparent binding affinity of compound (10.8-60.0 uM) in Cytochrome P450 binding; assay type: ADME, Oryctolagus cuniculus; details: read-out: Ks
T1 sequence (P33261 whole entry): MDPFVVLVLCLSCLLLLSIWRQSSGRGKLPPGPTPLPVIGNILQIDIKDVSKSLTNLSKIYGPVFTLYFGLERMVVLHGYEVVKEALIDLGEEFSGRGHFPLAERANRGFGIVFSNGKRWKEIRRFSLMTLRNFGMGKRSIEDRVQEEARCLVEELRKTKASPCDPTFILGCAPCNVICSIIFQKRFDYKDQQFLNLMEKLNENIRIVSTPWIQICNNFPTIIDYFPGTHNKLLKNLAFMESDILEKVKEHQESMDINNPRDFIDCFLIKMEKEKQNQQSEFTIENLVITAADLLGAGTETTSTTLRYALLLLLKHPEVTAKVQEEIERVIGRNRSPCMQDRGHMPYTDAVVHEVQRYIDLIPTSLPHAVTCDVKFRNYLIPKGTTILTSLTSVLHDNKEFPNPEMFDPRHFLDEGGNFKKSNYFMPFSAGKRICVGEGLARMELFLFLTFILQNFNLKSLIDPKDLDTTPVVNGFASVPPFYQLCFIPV

[3] = Lag time between the addition of compound (30 uM) and the first appearance of chromophore; assay type: ADME; in short: as §1
[4] = Initial rates of formation of metabolic intermediate Cytochrome P-450 at compound concentration of 7.5-180 uM; assay type: ADME
In short: (§2)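 Rabbit liver microsomes at 2 mg protein/mL with 0.1 mM EDTA, 37 °C, NADPH-dependent. Substrate tested at several concentrations. ΔA457–500 nm followed against time. Rate is the initial slope per nmol P-450 per min; extent is the plateau absorbance. Runs disturbed by a transient 450-nm species were discarded.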

[5] = Extent rates of formation of metabolic intermediate Cytochrome P-450 at compound concentration of 7.5-180 uM; assay type: ADME; in short: as §2
[6] = Initial rates of formation of metabolic intermediate Cytochrome P-450 at compound concentration of 30 uM; assay type: ADME; in short: as §1
[7] = Initial rates of formation of metabolic intermediate Cytochrome P-450 at compound concentration of 7.5-120 uM; assay type: ADME; in short: as §2
[8] = Initial rates of formation of metabolic intermediate Cytochrome P-450 with compound concentration of 150 uM; assay type: ADME
In short: (§3)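 Cross-inhibition in NADPH-supplemented rabbit liver microsomes at 37 °C. Preincubation with amine at 30, 150 or 300 μM while 457-nm complex formation was monitored. Once it plateaued (6–8 min), racemic hydroxylamine was added at 300 μM. Initial rate and plateau extent were read from ΔA457–500 nm vs time, per nmol P-450.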

[9] = Initial rates of formation of metabolic intermediate Cytochrome P-450 with compound concentration of 300 uM; assay type: ADME; in short: as §3
[10] = Extent rates of formation of metabolic intermediate Cytochrome P-450 at compound concentration of 7.5-120 uM; assay type: ADME; in short: as §2
Cytochrome P450 2C19 [11] = target: T1, Cytochrome P450 2C19; assay: Apparent binding affinity constant of compound (1.8-60.0) for Cytochrome P450; assay type: ADME, Oryctolagus cuniculus; details: read-out: Ks
[12] = Initial rates of formation of metabolic intermediate Cytochrome P-450 with compound concentration of 30 uM; assay type: ADME; in short: as §3
[13] = Extent rates of formation of metabolic intermediate Cytochrome P-450 at compound concentration of 15-180 uM; assay type: ADME; in short: as §2
Cytochrome P450 2C19 [14] = target: T1, Cytochrome P450 2C19; assay: Apparent binding affinity of compound (15.0-45.0 uM) in Cytochrome P450 binding; assay type: ADME, Oryctolagus cuniculus; details: read-out: Ks
[15] = Initial rates of formation of metabolic intermediate Cytochrome P-450 at compound concentration of 15-180 uM; assay type: ADME; in short: as §2

| Compound | Rate [1] | Kd (Cytochrome P450 2C19 [2]) [µM] | Lag time [3] [s] | Rate [4] | Rate [5] | Rate [6] | Extent [1] | Rate [7] | Rate [8] | Rate [9] | Extent [10] | Kd (Cytochrome P450 2C19 [11]) [µM] | Rate [12] | Rate [13] | Kd (Cytochrome P450 2C19 [14]) [µM] | Rate [15] |
| --- | --- | --- | --- | --- | --- | --- | --- | --- | --- | --- | --- | --- | --- | --- | --- | --- |
| COc1cc(C[C@@H](C)NO)c(OC)cc1C | 124 | 22 | 0 | 30 | 23 | 182 | – | – | – | – | – | – | – | – | – | – |
| COc1cc(C[C@H](C)N)c(OC)cc1C | – | – | 136 | – | – | 3.1 | 29 | 0 | 1.5 | 1.1 | 0 | 6 | 1.7 | – | – | – |
| COc1cc(C[C@H](C)NO)c(OC)cc1C | 161 | – | 0 | – | – | 211 | – | – | – | – | – | – | – | 34 | 68 | 66 |
